Measured values published in ChEMBL document CHEMBL1156088, “Synthesis and biological activity of novel oxazolidinones” (2009).
In brackets after ≈: the same amount, converted by molar mass.

tested on: Staphylococcus aureus; experiment: Antibacterial activity against Staphylococcus aureus ATCC 25923 by NCCLS method; type: functional
How it was run: (§1)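 In vitro MIC determination by the NCCLS method against a panel of gram-positive bacteria. Two oxazolidinone reference standards were tested alongside.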

Row | Structure (SMILES) | MIC
1 | O=C1O[C@@H](CN=C=S)CN1c1ccc(N2CCN(Cc3ccc([N+](=O)[O-])o3)CC2)c(F)c1 | > 16 µg/mL
2 | O=C(NC[C@H]1CN(c2ccc(N3CCN(Cc4ccc([N+](=O)[O-])o4)CC3)c(F)c2)C(=O)O1)c1ccc([N+](=O)[O-])s1 | > 16 µg/mL
3 | O=C(NC[C@H]1CN(c2ccc(N3CCN(Cc4ccc([N+](=O)[O-])o4)CC3)c(F)c2)C(=O)O1)C(Cl)Cl | > 16 µg/mL
4 | O=C(/C=C/c1ccc2c(c1)OCO2)NC[C@H]1CN(c2ccc(N3CCN(Cc4ccc([N+](=O)[O-])o4)CC3)c(F)c2)C(=O)O1 | > 16 µg/mL
5 | O=C(CCl)NC[C@H]1CN(c2ccc(N3CCN(Cc4ccc([N+](=O)[O-])o4)CC3)c(F)c2)C(=O)O1 | 2 µg/mL (≈ 4.03 µM)
6 | O=C1O[C@@H](CNc2ccon2)CN1c1ccc(N2CCN(Cc3ccc([N+](=O)[O-])o3)CC2)c(F)c1 | 2 µg/mL (≈ 4.11 µM)
7 | COC(=S)NC[C@H]1CN(c2ccc(N3CCN(Cc4ccc([N+](=O)[O-])o4)CC3)c(F)c2)C(=O)O1 | 2 µg/mL (≈ 4.05 µM)

tested on: Streptococcus pneumoniae; experiment: Antibacterial activity against Streptococcus pneumoniae ATCC 6303 by NCCLS method; type: functional; how it was run: as §1

Row | Structure (SMILES) | MIC
8 | O=C1O[C@@H](CN=C=S)CN1c1ccc(N2CCN(Cc3ccc([N+](=O)[O-])o3)CC2)c(F)c1 | > 16 µg/mL
9 | O=C(NC[C@H]1CN(c2ccc(N3CCN(Cc4ccc([N+](=O)[O-])o4)CC3)c(F)c2)C(=O)O1)c1ccc([N+](=O)[O-])s1 | > 16 µg/mL
10 | O=C(NC[C@H]1CN(c2ccc(N3CCN(Cc4ccc([N+](=O)[O-])o4)CC3)c(F)c2)C(=O)O1)C(Cl)Cl | > 16 µg/mL
11 | O=C(/C=C/c1ccc2c(c1)OCO2)NC[C@H]1CN(c2ccc(N3CCN(Cc4ccc([N+](=O)[O-])o4)CC3)c(F)c2)C(=O)O1 | > 16 µg/mL
12 | O=C(CCl)NC[C@H]1CN(c2ccc(N3CCN(Cc4ccc([N+](=O)[O-])o4)CC3)c(F)c2)C(=O)O1 | 0.5 µg/mL (≈ 1.01 µM)
13 | O=C1O[C@@H](CNc2ccon2)CN1c1ccc(N2CCN(Cc3ccc([N+](=O)[O-])o3)CC2)c(F)c1 | 1 µg/mL (≈ 2.06 µM)
14 | COC(=S)NC[C@H]1CN(c2ccc(N3CCN(Cc4ccc([N+](=O)[O-])o4)CC3)c(F)c2)C(=O)O1 | 0.5 µg/mL (≈ 1.01 µM)

tested on: Staphylococcus aureus; experiment: Antibacterial activity against methicillin-resistant Staphylococcus aureus 33 by NCCLS method; type: functional
How it was run: (§2)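 In vitro MIC determined by the NCCLS method against a panel of gram-positive bacteria. Ranbezolid and linezolid were run alongside as reference standards.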

Row | Structure (SMILES) | MIC
15 | O=C1O[C@@H](CN=C=S)CN1c1ccc(N2CCN(Cc3ccc([N+](=O)[O-])o3)CC2)c(F)c1 | > 16 µg/mL
16 | O=C(NC[C@H]1CN(c2ccc(N3CCN(Cc4ccc([N+](=O)[O-])o4)CC3)c(F)c2)C(=O)O1)c1ccc([N+](=O)[O-])s1 | > 16 µg/mL
17 | O=C(NC[C@H]1CN(c2ccc(N3CCN(Cc4ccc([N+](=O)[O-])o4)CC3)c(F)c2)C(=O)O1)C(Cl)Cl | > 16 µg/mL
18 | O=C(/C=C/c1ccc2c(c1)OCO2)NC[C@H]1CN(c2ccc(N3CCN(Cc4ccc([N+](=O)[O-])o4)CC3)c(F)c2)C(=O)O1 | > 16 µg/mL
19 | O=C(CCl)NC[C@H]1CN(c2ccc(N3CCN(Cc4ccc([N+](=O)[O-])o4)CC3)c(F)c2)C(=O)O1 | 2 µg/mL (≈ 4.03 µM)
20 | O=C1O[C@@H](CNc2ccon2)CN1c1ccc(N2CCN(Cc3ccc([N+](=O)[O-])o3)CC2)c(F)c1 | 2 µg/mL (≈ 4.11 µM)
21 | COC(=S)NC[C@H]1CN(c2ccc(N3CCN(Cc4ccc([N+](=O)[O-])o4)CC3)c(F)c2)C(=O)O1 | 2 µg/mL (≈ 4.05 µM)

tested on: Streptococcus pyogenes; experiment: Antibacterial activity against Streptococcus pyogenes ATCC 19615 by NCCLS method; type: functional; how it was run: as §1

Row | Structure (SMILES) | MIC
22 | O=C1O[C@@H](CN=C=S)CN1c1ccc(N2CCN(Cc3ccc([N+](=O)[O-])o3)CC2)c(F)c1 | > 16 µg/mL
23 | O=C(NC[C@H]1CN(c2ccc(N3CCN(Cc4ccc([N+](=O)[O-])o4)CC3)c(F)c2)C(=O)O1)c1ccc([N+](=O)[O-])s1 | > 16 µg/mL
24 | O=C(NC[C@H]1CN(c2ccc(N3CCN(Cc4ccc([N+](=O)[O-])o4)CC3)c(F)c2)C(=O)O1)C(Cl)Cl | > 16 µg/mL
25 | O=C(/C=C/c1ccc2c(c1)OCO2)NC[C@H]1CN(c2ccc(N3CCN(Cc4ccc([N+](=O)[O-])o4)CC3)c(F)c2)C(=O)O1 | > 16 µg/mL
26 | O=C(CCl)NC[C@H]1CN(c2ccc(N3CCN(Cc4ccc([N+](=O)[O-])o4)CC3)c(F)c2)C(=O)O1 | 0.5 µg/mL (≈ 1.01 µM)
27 | O=C1O[C@@H](CNc2ccon2)CN1c1ccc(N2CCN(Cc3ccc([N+](=O)[O-])o3)CC2)c(F)c1 | 1 µg/mL (≈ 2.06 µM)
28 | COC(=S)NC[C@H]1CN(c2ccc(N3CCN(Cc4ccc([N+](=O)[O-])o4)CC3)c(F)c2)C(=O)O1 | 1 µg/mL (≈ 2.03 µM)

tested on: Enterococcus faecium; experiment: Antibacterial activity against vancomycin-resistant Enterococcus faecium 6A by NCCLS method; type: functional; how it was run: as §2

Row | Structure (SMILES) | MIC
29 | O=C1O[C@@H](CN=C=S)CN1c1ccc(N2CCN(Cc3ccc([N+](=O)[O-])o3)CC2)c(F)c1 | > 16 µg/mL
30 | O=C(NC[C@H]1CN(c2ccc(N3CCN(Cc4ccc([N+](=O)[O-])o4)CC3)c(F)c2)C(=O)O1)c1ccc([N+](=O)[O-])s1 | > 16 µg/mL
31 | O=C(NC[C@H]1CN(c2ccc(N3CCN(Cc4ccc([N+](=O)[O-])o4)CC3)c(F)c2)C(=O)O1)C(Cl)Cl | > 16 µg/mL
32 | O=C(/C=C/c1ccc2c(c1)OCO2)NC[C@H]1CN(c2ccc(N3CCN(Cc4ccc([N+](=O)[O-])o4)CC3)c(F)c2)C(=O)O1 | > 16 µg/mL
33 | O=C(CCl)NC[C@H]1CN(c2ccc(N3CCN(Cc4ccc([N+](=O)[O-])o4)CC3)c(F)c2)C(=O)O1 | 2 µg/mL (≈ 4.03 µM)
34 | O=C1O[C@@H](CNc2ccon2)CN1c1ccc(N2CCN(Cc3ccc([N+](=O)[O-])o3)CC2)c(F)c1 | 2 µg/mL (≈ 4.11 µM)
35 | COC(=S)NC[C@H]1CN(c2ccc(N3CCN(Cc4ccc([N+](=O)[O-])o4)CC3)c(F)c2)C(=O)O1 | 1 µg/mL (≈ 2.03 µM)

tested on: Staphylococcus aureus; experiment: Antibacterial activity against Staphylococcus aureus 15187 by NCCLS method; type: functional; how it was run: as §1

Row | Structure (SMILES) | MIC
36 | O=C1O[C@@H](CN=C=S)CN1c1ccc(N2CCN(Cc3ccc([N+](=O)[O-])o3)CC2)c(F)c1 | > 16 µg/mL
37 | O=C(NC[C@H]1CN(c2ccc(N3CCN(Cc4ccc([N+](=O)[O-])o4)CC3)c(F)c2)C(=O)O1)c1ccc([N+](=O)[O-])s1 | > 16 µg/mL
38 | O=C(NC[C@H]1CN(c2ccc(N3CCN(Cc4ccc([N+](=O)[O-])o4)CC3)c(F)c2)C(=O)O1)C(Cl)Cl | > 16 µg/mL
39 | O=C(/C=C/c1ccc2c(c1)OCO2)NC[C@H]1CN(c2ccc(N3CCN(Cc4ccc([N+](=O)[O-])o4)CC3)c(F)c2)C(=O)O1 | > 16 µg/mL
40 | O=C(CCl)NC[C@H]1CN(c2ccc(N3CCN(Cc4ccc([N+](=O)[O-])o4)CC3)c(F)c2)C(=O)O1 | 2 µg/mL (≈ 4.03 µM)
41 | O=C1O[C@@H](CNc2ccon2)CN1c1ccc(N2CCN(Cc3ccc([N+](=O)[O-])o3)CC2)c(F)c1 | 2 µg/mL (≈ 4.11 µM)
42 | COC(=S)NC[C@H]1CN(c2ccc(N3CCN(Cc4ccc([N+](=O)[O-])o4)CC3)c(F)c2)C(=O)O1 | 2 µg/mL (≈ 4.05 µM)

tested on: Staphylococcus aureus; experiment: Antibacterial activity against methicillin-resistant Staphylococcus aureus 562 by NCCLS method; type: functional; how it was run: as §2

Row | Structure (SMILES) | MIC
43 | O=C1O[C@@H](CN=C=S)CN1c1ccc(N2CCN(Cc3ccc([N+](=O)[O-])o3)CC2)c(F)c1 | > 16 µg/mL
44 | O=C(NC[C@H]1CN(c2ccc(N3CCN(Cc4ccc([N+](=O)[O-])o4)CC3)c(F)c2)C(=O)O1)c1ccc([N+](=O)[O-])s1 | > 16 µg/mL
45 | O=C(NC[C@H]1CN(c2ccc(N3CCN(Cc4ccc([N+](=O)[O-])o4)CC3)c(F)c2)C(=O)O1)C(Cl)Cl | > 16 µg/mL
46 | O=C(/C=C/c1ccc2c(c1)OCO2)NC[C@H]1CN(c2ccc(N3CCN(Cc4ccc([N+](=O)[O-])o4)CC3)c(F)c2)C(=O)O1 | > 16 µg/mL
47 | O=C(CCl)NC[C@H]1CN(c2ccc(N3CCN(Cc4ccc([N+](=O)[O-])o4)CC3)c(F)c2)C(=O)O1 | 2 µg/mL (≈ 4.03 µM)
48 | O=C1O[C@@H](CNc2ccon2)CN1c1ccc(N2CCN(Cc3ccc([N+](=O)[O-])o3)CC2)c(F)c1 | 2 µg/mL (≈ 4.11 µM)
49 | COC(=S)NC[C@H]1CN(c2ccc(N3CCN(Cc4ccc([N+](=O)[O-])o4)CC3)c(F)c2)C(=O)O1 | 2 µg/mL (≈ 4.05 µM)

tested on: Enterococcus faecalis; experiment: Antibacterial activity against Enterococcus faecalis ATCC 29212 by NCCLS method; type: functional; how it was run: as §1

Row | Structure (SMILES) | MIC
50 | O=C1O[C@@H](CN=C=S)CN1c1ccc(N2CCN(Cc3ccc([N+](=O)[O-])o3)CC2)c(F)c1 | > 16 µg/mL
51 | O=C(NC[C@H]1CN(c2ccc(N3CCN(Cc4ccc([N+](=O)[O-])o4)CC3)c(F)c2)C(=O)O1)c1ccc([N+](=O)[O-])s1 | > 16 µg/mL
52 | O=C(NC[C@H]1CN(c2ccc(N3CCN(Cc4ccc([N+](=O)[O-])o4)CC3)c(F)c2)C(=O)O1)C(Cl)Cl | > 16 µg/mL
53 | O=C(/C=C/c1ccc2c(c1)OCO2)NC[C@H]1CN(c2ccc(N3CCN(Cc4ccc([N+](=O)[O-])o4)CC3)c(F)c2)C(=O)O1 | > 16 µg/mL
54 | O=C(CCl)NC[C@H]1CN(c2ccc(N3CCN(Cc4ccc([N+](=O)[O-])o4)CC3)c(F)c2)C(=O)O1 | 2 µg/mL (≈ 4.03 µM)
55 | O=C1O[C@@H](CNc2ccon2)CN1c1ccc(N2CCN(Cc3ccc([N+](=O)[O-])o3)CC2)c(F)c1 | 2 µg/mL (≈ 4.11 µM)
56 | COC(=S)NC[C@H]1CN(c2ccc(N3CCN(Cc4ccc([N+](=O)[O-])o4)CC3)c(F)c2)C(=O)O1 | 1 µg/mL (≈ 2.03 µM)
